Many of the other results were omitted from the sample, so hits are more common in it than they were.
KCC2 mod: KCC2 cotransporter modulators, thallium flux, primary screen, cell-based, HEK293 KCC2, FluoZin-2 fluorescence, MLSMR; Solute carrier family 12 member 5 (Homo sapiens), Q9H2X9; KCC2 cells, thallium flux FluoZin-2 fluorescence; B-score of Tl+ flux slope (higher = more flux/activation; lower = inhibition) at 10 µM; 190,000 tested, 2.2% active; AID 1456, 2008;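 active = thallium flux slope and its plate-corrected score both differing from the plate sample mean at a set confidence after two filtering rounds, in either direction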;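 also: slope of fluorescence scaled to starting intensity during 10 to 20 s after thallium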
ABCB6 inh MLPCN: ABCB6 transporter inhibitors, primary screen, K562-ABCB6 cells, flow cytometry, MLPCN library; 360,000 tested, 0.19% active; K562-ABCB6 porphyrin accumulation, 1 h; hits give low values; fluorescence ratio to DMSO, % at 10 µM;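 active = fluorescence ratio to DMSO below 75%, the collection mean minus 3 SD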;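 also: signal is porphyrin accumulated inside mitochondria; 100% equals median channel fluorescence of DMSO control wells; lower ratio means ABCB6 inhibition with less porphyrin fluorescence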
Dynein transport: inhibitors of GR-EGFP nuclear translocation, primary screen, dynein cargo transport inhibitor project, imaging, high-content, 3617.4 mouse cells | 220,000 tested, 0.47% active | AID 1381, 2008 | test concentration mostly 20 µM; stimulated with dexamethasone, 1 µM; hits give low values | z-score, hits read low;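 active = plate z-score of nuclear minus cytoplasmic receptor signal below a set negative limit, without overly bright fluorescence or cell loss, cut at about -3.5 in these data, passing the limit was not always enough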;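 also: z-score of nuclear minus cytoplasmic ring GR-EGFP intensity difference per well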
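Buffer or medium – tet-free medium with charcoal-stripped serum · Signal – automated 10x imaging of fixed Hoechst-stained cells · Also added – dexamethasone agonist, 1.0 µM final, for 30 min · Incubation – induction 48 h, compound 1 h, agonist 30 min · Read-out – GR-EGFP nuclear translocation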
p-CIP stab down: p/CIP-EGFP fusion destabilizers, primary screen, fluorescence, F442A cells. Q05BA5. 16 h. decrease of EGFP signal, % at 10 µM. 290,000 tested, 0.01% active;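 active = EGFP signal decrease of at least 30% at 10 µM or well 3 SD below plate mean, unless failing retest; inactive = the rest, including hits failing retest or dose response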
V-ATPase pHluor: regulators of yeast V-ATPase proton pumping, primary screen, pHLuorin cytosolic pH fluorescence. S. cerevisiae. response, % at 10 µM. 350,000 tested, 0.37% active. AID 504577, 2011; in the data active = response mostly above about 7.3%, no sharp cut-off; inactive = mostly below about 5.4%; also: actives read high
ABCB6 inh CP1: ABCB6 transporter inhibitors, confirmation, K562-ABCB6 cells, flow cytometry, cherry pick 1. K562-ABCB6 porphyrin accumulation, 1 h; hits give low values. shares compounds with ABCB6 inh MLPCN. ratio response (% of DMSO), % at 10 µM. 700 tested, under 10 active;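 active = repeat-averaged ratio response below 75% of DMSO, the collection mean minus 3 SD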;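 also: median porphyrin fluorescence at 575 nm with 488 nm excitation from mitochondria; lower ratio means less porphyrin signal so ABCB6 inhibition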
Numbers without * were called inactive; i = inactive; x = no result given.

SMILES	KCC2 mod	ABCB6 inh MLPCN	Dynein transport	p-CIP stab down	V-ATPase pHluor	ABCB6 inh CP1
CC(=O)c1cccc(-c2ccnc3c2CC(C(=O)Nc2ccc4c(c2)OCO4)O3)c1 (stereo not given)	x	98.0	x	x	x	102.0
CC1CCCN(C(=O)CN2C(=O)C(C)Oc3ccccc32)C1 (stereo not given)	x	97.0	x	-4.6	-0.7	x
CCCN1C=CC(=C/C=C(\C#N)C(=O)OCC)C=C1	i	x	-0.754	-182.3	x	x
COC(=O)[C@H](CCSC)NC(=O)Nc1ccc(C)c(C)c1	0.179	69.0*	-0.683	2.8	-4.5	101.0
Cc1ccccc1OCC(=O)OCC(=O)c1ccc(OC(=O)c2ccccc2)cc1	-0.117	44.0*	-0.361	-0.6	-2.0	104.0
O=C(NCc1cccs1)c1cc(-c2ccccc2)nc2ccccc12	0.645	99.0	-0.657	-0.5	-0.2	x
O=c1c2c(-c3cccs3)csc2ncn1-c1ccccc1	-0.222	47.0*	1.36	-13.7	-2.9	97.0
O=C(OCC(=O)N1CCc2ccccc21)c1ccccn1	x	99.0	-0.915	-11.6	-0.6	x
Cc1cc2c(cc1C)C(=O)CCC2	x	99.0	x	x	-4.7	x
Cc1cccc(COC[C@H](CC(C)C)N2CCN(C(=O)c3ccc(C(F)(F)F)cc3)CCC2=O)c1	x	99.0	x	x	x	x
CC12CCC(=O)N1C(C(=O)NCc1ccccc1Cl)CS2 (stereo not given)	x	100.0	x	x	-3.4	x
CCn1cc([N+](=O)[O-])c(C(=O)Nc2ccn(Cc3ccccc3F)n2)n1	0.013	71.0*	0.802	-6.9	-3.7	103.0
COc1cc(NC(=O)COC(=O)CCCC2=NS(=O)(=O)c3ccccc3N2)cc(OC)c1	x	97.0	x	7.8	-2.0	100.0
COc1ccc([N+](=O)[O-])cc1NC(=O)C1CCCO1 (stereo not given)	-1.09	71.0*	-0.769	-13.0	-1.8	101.0
CC(C)c1cc(Cn2c3ccccc3c(=O)n2C(C)C)on1	x	97.0	x	x	x	x
O=C(NCc1nnnn1-c1ccc(Cl)cc1)C(=O)c1c[nH]c2ccccc12	x	96.0	x	x	-3.2	x
COc1ccc(CC2(c3ccccc3)NC(=O)NC2=O)cc1 (stereo not given)	x	113.0	x	x	-5.8	x
CCOC(=O)C1=C(C)N(C2CCCCC2)C(=O)C1	x	108.0	-0.448	0.1	-1.2	x
O=C(/C=C/c1ccco1)NC(=S)Nc1ccccc1N1CCOCC1	-0.755	90.0	-0.0682	3.3	-0.2	x
CC1=CC(C)(C)N2C(=O)C3(C(C#N)=C(N)Oc4cc(C)oc(=O)c43)c3cc(C)cc1c32 (stereo not given)	0.544	67.0*	1.69	x	-1.7	96.0
CC(NC(=O)CN1CCc2ccccc21)c1ccccc1 (stereo not given)	-0.735	59.0*	0.412	-5.7	-0.8	103.0
Cc1ccccc1C(=O)NNC(=S)Nc1cccc(C(F)(F)F)c1	-0.0123	98.0	-0.126	-5.9	7.1	x
Cc1sc(NC(=O)Cc2ccc3c(c2)OCO3)nc1-c1ccc2c(c1)CCN2C(=O)c1ccccc1F	0.928	91.0	0.0484	-2.6	6.1	x
COc1ccc(-c2coc3cc(OC)cc(O)c3c2=O)cc1	0.00575	103.0	0.875	-9.2	-1.2	x
CC1(C(=O)NS(=O)(=O)c2ccc(F)cc2F)CCN1C(=O)CCc1ccc(Cl)cc1Cl (stereo not given)	x	101.0	x	x	x	100.0
O=c1c(-c2ccccc2)c(O)cc(-c2ccncc2)n1-c1ccc(Cl)cc1	-0.0978	64.0*	-1.61	2.4	-4.2	102.0
COc1ccc(-n2c(COc3ccccc3)nnc2SCc2ccc(C#N)cc2)cc1	x	51.0*	0.337	-11.3	-4.3	99.0

Screens from PubChem.
